One assay has as its target Tumor necrosis factor (Homo sapiens, UniProt P01375). The assay can be described thus: The compound was tested in vitro for inhibitory activity against Tumor necrosis factor alpha from human PMBC cell line by ELISA test. The assay is classed as functional, cell-based. Put shortly:
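PBMC isolated from heparinized normal human blood by Ficoll-Histopaque, cultured in RPMI 1640 with 20% autologous plasma and L-glutamine. Compounds were added at 2× in an equal volume, 60 min preincubation, then LPS stimulation. Supernatant was taken 18 h later. TNFα sandwich ELISA (2 µg/mL mouse anti-human capture, BSA block, 2 h at 37 °C), standard curve. IC50 is the µM concentration giving 50% inhibition versus control; a subset was run in ≥3 separate experiments.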

The next assay has as its system Jurkat. Put plainly: Cell toxicity against jurkat cells determined using MTT assay. The assay is classed as functional, cell-based. The following applies: Homo sapiens. Put shortly: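 Jurkat cells, MTT (3-[4,5-dimethylthiazol-2-yl]-2,5-diphenyltetrazolium bromide) read-out. The value is the µM concentration that inhibited growth by 50% of control.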

Structures are written as SMILES.

Sequence of Tumor necrosis factor (P01375 whole entry): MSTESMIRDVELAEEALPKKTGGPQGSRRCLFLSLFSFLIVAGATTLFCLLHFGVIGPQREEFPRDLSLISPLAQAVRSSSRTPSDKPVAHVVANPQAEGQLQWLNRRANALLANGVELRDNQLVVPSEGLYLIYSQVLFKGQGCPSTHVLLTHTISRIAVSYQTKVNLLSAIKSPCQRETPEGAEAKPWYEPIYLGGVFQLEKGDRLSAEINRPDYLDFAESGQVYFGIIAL

`CCOC(=O)CCCn1cc(Br)c2cc(OC)c(OC)cc2c1=O` displayed an IC50 at Tumor necrosis factor of 51 µM. As for `CCOC(=O)CCCn1cnc2cc(OC)c(OC)c([N+](=O)[O-])c2c1=O`, the 50% inhibitory concentration (IC50) in the assay on Jurkat is over 25 µM; against Tumor necrosis factor, 11 µM. `CCOC(=O)CCCn1ccc2ccccc2c1=O`: the IC50 was over 50 µM in the assay on Jurkat and 5 µM at Tumor necrosis factor. Taken in the same sequence, the figures for `CCOC(=O)CCn1cnc2cc(OC)c(OC)cc2c1=O` were over 25 µM and 9 µM.

Molecule `CCOC(=O)CCCn1c(Cl)nc2cc(OC)c(OC)cc2c1=O` came in with an IC50 against Tumor necrosis factor of 48 µM. With `CCOC(=O)CCCn1ccc2cc(OC(C)=O)c(OC(C)=O)cc2c1=O`, in the assay on Jurkat, it took 40 µM to reach half-maximal inhibition (IC50). For `CCOC(=O)CCCn1cc(C#N)c2cc(OC)c(OC)cc2c1=O`, the IC50 in the assay on Jurkat was 10 µM; against Tumor necrosis factor it was 5 µM.

Turning to `CCOC(=O)CCCn1cnc2cc(OC)c(OC)c(Cl)c2c1=O`, the IC50 amounted to 89 µM in the assay on Jurkat and 22 µM against Tumor necrosis factor. On Tumor necrosis factor, `CCOC(=O)CCCOc1nc(N(C)C)nc2cc(OC)c(OC)cc12` registered an IC50 of over 25 µM.

Regarding `CCOC(=O)CCCn1cnc2cc([N+](=O)[O-])ccc2c1=O`, at Tumor necrosis factor, the IC50 was over 25 µM.

Turning to `CCOC(=O)CCCn1cc(N)c2cc(OC)c(OC)cc2c1=O`, the IC50 against Tumor necrosis factor was 37 µM. `COc1cc2ccnc(Nc3cccc(Br)c3)c2cc1OC` showed an IC50 at Tumor necrosis factor of 37 µM. The same measure, in the same setting: as for `COc1cc2ccnc(Nc3ccc(Cl)cc3)c2cc1OC`, the figure is 35 µM; as for `CCOC(=O)CCCn1cnc2ccc([N+](=O)[O-])cc2c1=O`, over 25 µM; as for `CCOC(=O)CCCn1cc(F)c2cc(OC)c(OC)cc2c1=O`, 20 µM. Take `CCOC(=O)CCCn1ccc2cc(OC)c(OC)cc2c1=O`: the IC50 is over 50 µM with Jurkat and 5 µM against Tumor necrosis factor.

Turning to `COc1cc2ccnc(Nc3cccc(Cl)c3)c2cc1OC`, the IC50 against Tumor necrosis factor turned out to be 33 µM. As for `CCOC(=O)CCCn1cnc2ccc(N)cc2c1=O`, the results for the IC50 in the assay on Jurkat and on Tumor necrosis factor were over 50 µM and 4 µM, respectively.

Molecule `CCOC(=O)CCCn1cnc2ccc(F)cc2c1=O` displayed an IC50 on Tumor necrosis factor of over 25 µM. On the same count and under the same terms, the figure for `CCOC(=O)CCCOc1nc(Nc2ccc(Br)cc2)nc2cc(OC)c(OC)cc12` is over 25 µM; for `CCOC(=O)CCCn1cnc2cc(OC)c(OC)c(N=[N+]=[N-])c2c1=O` it is over 25 µM; for `CCOC(=O)CCn1ccc2cc(OC)c(OC)cc2c1=O` it is 50 µM.

Turning to `CCOC(=O)CCCn1cnc2ccccc2c1=O`, at Tumor necrosis factor, the IC50 is over 25 µM. As for `CCOC(=O)CCCn1cnc2cc(OC)c(OC)cc2c1=O`, the IC50 in the assay with Jurkat and against Tumor necrosis factor was 3 µM throughout.

For the molecule `CCOC(=O)CCCCn1ccc2cc(OC)c(OC)cc2c1=O`, the IC50 was determined as 22 µM with Jurkat and 21 µM on Tumor necrosis factor. Consider `CCOC(=O)CCCn1cnc2cc(OC)c(OC)c(N)c2c1=O` [listing 1 of 2 here], for which the IC50 was over 100 µM in the assay on Jurkat and 20 µM on Tumor necrosis factor. `CCOC(=O)CCCn1cnc2cccc(Cl)c2c1=O` registered an IC50 at Tumor necrosis factor of over 25 µM. On the same count and under the same terms, the figure for `CCOC(=O)CCCn1cnc2ccc(Cl)cc2c1=O` is over 25 µM.

For `CCOC(=O)CCCn1cnc2cc(OC)c(OC)c(NC(C)=O)c2c1=O`, the IC50 at Tumor necrosis factor is over 100 µM. On to `CCOC(=O)CCCn1c(N=[N+]=[N-])nc2cc(OC)c(OC)cc2c1=O`, for which the IC50 is over 25 µM in the assay with Jurkat and 14 µM against Tumor necrosis factor. The molecule `CNC(=O)CCCn1ccc2cc(OC)c(OC)cc2c1=O` had an IC50 at Tumor necrosis factor of over 100 µM. The molecule `CCOC(=O)CCCn1cnc2cc(OC)c(OC)c(N)c2c1=O` [listing 2 of 2 here] registered an IC50 against Tumor necrosis factor of 15 µM. In the case of `CCOC(=O)CCCn1cc(CN)c2cc(OC)c(OC)cc2c1=O`, the IC50 with Jurkat came out at 7 µM; on Tumor necrosis factor, 13 µM. Turning to `CCOC(=O)CCCn1cnc2cc(O)c(O)cc2c1=O`, at Tumor necrosis factor, the IC50 stood at 48 µM. As to `CCOC(=O)CCCCn1cnc2cc(OC)c(OC)cc2c1=O`, the IC50 in the assay on Jurkat stood at 8 µM; at Tumor necrosis factor, 6 µM. In turn, `CCOC(=O)CCCn1c(N)nc2cc(OC)c(OC)cc2c1=O` returned an IC50 against Tumor necrosis factor of over 25 µM. On to `COc1cc2ccnc(NCCO)c2cc1OC`, for which, at Tumor necrosis factor, half-maximal inhibition (IC50) required 55 µM.

Regarding `CCOC(=O)CCCn1cc(Br)c2cc(O)c(O)cc2c1=O`, the IC50 with Jurkat was found to be 11 µM; on Tumor necrosis factor, 1 µM. Molecule `CCOC(=O)CCCOc1nc(Cl)nc2cc(OC)c(OC)cc12` displayed an IC50 at Tumor necrosis factor of 68 µM. This counts as double-digit micromolar. On to `CCCn1c(=O)n(CCCC(=O)OCC)c(=O)c2nccnc21`, for which the IC50 is over 25 µM in the assay with Jurkat and 3 µM against Tumor necrosis factor. The like results for `CCOC(=O)CCCn1ccc2cc(OC(=O)OCC)c(OC(=O)OCC)cc2c1=O` were, in that order, 40 µM and 11 µM. At Tumor necrosis factor, `CCOC(=O)CCCn1c(Nc2ccc(N=[N+]=[N-])cc2)nc2cc(OC)c(OC)cc2c1=O` gave an IC50 of over 50 µM. Consider `CCOC(=O)CCCn1cnc2cc(Cl)ccc2c1=O`, for which the IC50 at Tumor necrosis factor is over 25 µM. For the molecule `COc1cc2ccnc(Nc3ccccc3)c2cc1OC`, the IC50 on Tumor necrosis factor was over 100 µM. Same read-out and setting: as for `CCOC(=O)CCCn1c(Nc2ccc(Br)cc2)nc2cc(OC)c(OC)cc2c1=O`, the figure is over 50 µM. Same read-out and setting: the figure for `CCOC(=O)CCCn1c(Nc2ccccc2)nc2cc(OC)c(OC)cc2c1=O` is over 25 µM.

Regarding `CCOC(=O)CCCn1ccc2cc(O)c(O)cc2c1=O`, the IC50 with Jurkat was determined as 47 µM; on Tumor necrosis factor, 2 µM. `CCOC(=O)CCCn1cnc2cc(N)ccc2c1=O`: the IC50 with Jurkat was 13 µM; against Tumor necrosis factor, 9 µM. Molecule `COc1cc2ccn(CCCC(=O)O)c(=O)c2cc1OC` had an IC50 on Tumor necrosis factor of over 100 µM. At Tumor necrosis factor, `CCOC(=O)CCCn1cnc2cc(F)c(F)cc2c1=O` came in with an IC50 of over 25 µM. Consider `CCOC(=O)CCCn1cc([N+](=O)[O-])c2cc(OC)c(OC)cc2c1=O`, for which the IC50 at Tumor necrosis factor is 35 µM. This counts as double-digit micromolar.

Molecule `CCOC(=O)CCCOc1nc(Nc2ccccc2)nc2cc(OC)c(OC)cc12` came in with an IC50 against Tumor necrosis factor of over 25 µM.

For the molecule `CCOC(=O)CCCN1CNc2ccc(N)cc2C1=O`, the IC50 in the assay with Jurkat was over 100 µM; against Tumor necrosis factor it was 10 µM.

On to `CCOC(=O)CCCn1cnc2cc(F)ccc2c1=O`, for which, at Tumor necrosis factor, the IC50 was over 25 µM.

As to `COc1cc2ccnc(Nc3ccc(Br)cc3)c2cc1OC`, the IC50 on Tumor necrosis factor was 38 µM. That is a double-digit micromolar value. For the molecule `CCOC(=O)CCCN1CNc2cc(N)ccc2C1=O`, the IC50 was over 50 µM in the assay on Jurkat and 5 µM against Tumor necrosis factor. `CNC(=O)CCCn1cc(Br)c2cc(OC)c(OC)cc2c1=O` returned an IC50 against Tumor necrosis factor of over 100 µM. Turning to `CCOC(=O)CCCn1cnc2ccc(Br)cc2c1=O`, the IC50 against Tumor necrosis factor was over 25 µM. As to `COc1cc2ccn(CCCC(=O)OCCN3CCOCC3)c(=O)c2cc1OC`, the values for the IC50 in the assay on Jurkat and at Tumor necrosis factor were over 100 µM and 10 µM, respectively.

Take `CCOC(=O)CCCn1cc(C(C)=O)c2cc(OC)c(OC)cc2c1=O`: the IC50 came out at 47 µM with Jurkat and 15 µM against Tumor necrosis factor. Turning to `CCOC(=O)CCCn1cc(F)c2c(F)c(OC)c(OC)cc2c1=O`, the IC50 against Tumor necrosis factor was over 100 µM.

The values above are taken from ChEMBL document CHEMBL1132644, “Substituted isoquinolines and quinazolines as potential antiinflammatory agents. Synthesis and biological evaluation of inhibitors of tumor necrosis factor alpha” (J Med Chem, 1999).
